Experiments:
[1] = biological target: T1, Neuropeptide S receptor (Homo sapiens, UniProt Q6W5P4); experiment: Antagonist activity at neuropeptide S receptor (unknown origin) assessed as intracellular calcium level by cell based assay; assay type: functional
T1 sequence (Q6W5P4 whole entry): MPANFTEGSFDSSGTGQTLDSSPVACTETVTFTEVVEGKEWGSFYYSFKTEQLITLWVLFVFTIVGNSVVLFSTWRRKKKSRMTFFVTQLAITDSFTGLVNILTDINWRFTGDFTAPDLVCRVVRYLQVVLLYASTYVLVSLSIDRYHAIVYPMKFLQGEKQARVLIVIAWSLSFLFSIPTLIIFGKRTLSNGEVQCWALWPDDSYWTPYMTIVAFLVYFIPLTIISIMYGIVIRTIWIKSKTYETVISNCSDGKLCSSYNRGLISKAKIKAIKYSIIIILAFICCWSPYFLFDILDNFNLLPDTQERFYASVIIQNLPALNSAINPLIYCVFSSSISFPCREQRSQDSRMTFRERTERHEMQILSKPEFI
Method in brief: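 CHO cells stably expressing NPSR were seeded at 2000 cells/well and incubated overnight at 37 °C, 5% CO2. They were loaded with no-wash calcium dye for 1 h, then preincubated with compound in DMSO for 10 min. Stimulation used NPS at EC80 in PBS/0.1% BSA/0.05% Tween-20 with 500 µM Ro 20-1724. Kinetic fluorescence was read at 1 Hz: 6 s baseline, then 4 min. IC50 is the mean ± SD of two independent experiments, each in duplicate.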

[2] = biological target: T1, Neuropeptide S receptor; experiment: Displacement of [125I]Tyr10-NPS from neuropeptide S receptor (unknown origin)
Method in brief: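 Whole CHO cells stably expressing human NPSR at 90–95% confluency in 24-well plates. Cells were incubated with 0.15 nM [125I]Y10-NPS plus increasing compound or unlabeled NPS in DMEM/0.1% BSA, 20°C, 1.5 hr. Nonspecific binding was defined with 1 µM unlabeled human NPS. Cells were washed, lysed in 1 N NaOH and counted by liquid scintillation. IC50 from one experiment in duplicate.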

[3] = biological target: T1, Neuropeptide S receptor; experiment: Antagonist activity at neuropeptide S receptor (unknown origin) assessed as cAMP level by cell based assay; assay type: functional
Method in brief: (§1)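 CHO cells stably expressing NPSR, 1800 cells/well in 1536-well format, seeded overnight at 37°C in medium without Geneticin. Stimulation buffer (PBS, 0.1% BSA, 0.05% Tween-20, 500µM Ro 20-1724, EC80 NPS) was added for 30 min at 37°C. cAMP was read by HTRF (d2-cAMP/cryptate anti-cAMP in lysis buffer, 30 min). IC50 is the mean with SD of two independent experiments, each run in duplicate.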

[4] = Chemical stability of the compound in phosphate-buffered saline after 48 hrs; assay type: physicochemical; settings: buffer
Method in brief: (§2)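 Compound was held in Hank's balanced buffer solution or PBS for 48 hours and checked for decomposition to other species.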

[5] = biological target: T1, Neuropeptide S receptor; experiment: Antagonist activity at neuropeptide S receptor (unknown origin) expressed in CHO cells assessed as inhibition of NPS-induced ERK activation after 20 mins by HTRF assay; assay type: cell-based
[6] = biological target: T1, Neuropeptide S receptor; experiment: Antagonist activity at neuropeptide S receptor (unknown origin) expressed in CHO cells assessed as cAMP level after 30 mins by […] assay; assay type: functional, cell-based; settings: read-out: IC50; method in brief: as §1
[7] = biological target: T1, Neuropeptide S receptor; experiment: Antagonist activity at neuropeptide S receptor (unknown origin) expressed in CHO cells assessed as inhibition of NPS-induced calcium mobilization after 10 mins by fluorescence assay; assay type: functional, cell-based; settings: read-out: IC50
Method in brief: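 CHO-NPSR cells, 2000/well in 1536-well plates, incubated overnight, then loaded with no-wash calcium dye for 1 h at 37°C. Compound in DMSO was added for 10 min. Baseline fluorescence was recorded 6 s at 1 Hz, then EC80 NPS in stimulation buffer was added and recording continued 4 min at 1 Hz on a kinetic reader. IC50 is the mean with SD of two independent experiments in duplicate.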

[8] = Chemical stability of the compound in HBBS buffer after 48 hrs; assay type: physicochemical; method in brief: as §2

**Q.** Which results are given for `Cc1c(P(=S)(c2ccccc2)c2ccccc2)[n+]2ccccc2n1C.[I-]`?
**A.** IC50 [1]: 51 nM; IC50 [2]: 84 nM; IC50 [3]: 1700 nM; Stability [4]: Stable; IC50 [5]: 30 nM; IC50 [6]: 1700 nM; IC50 [7]: 51 nM; Stability [8]: Stable

Reference: ChEMBL document CHEMBL3085664, “Structure-activity relationship of imidazopyridinium analogues as antagonists of neuropeptide s receptor” (J Med Chem, 2013)
